Screens as filed in PubChem.
The list is not random: actives were taken first. Their share in the collection is about 3.2%.
NR2E3 ag-1 – human photoreceptor-specific nuclear receptor agonism. Q9Y5X4. CHO-S Gal4-NCOR/VP16-NR2E3 two-hybrid, luciferase. inhibition of corepressor binding, % at 3.98 µM. 360,000 compounds, 0.35% hits. AID 602229;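 active means inhibition above the mean of all tested compounds plus 3 SD, cut at about 70% in these data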;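 further: 0% = DMSO with NR2E3 transfected cells and 100% = cells lacking NR2E3 construct; higher means lower luciferase signal from less NR2E3 corepressor binding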
Target sequence (Q9Y5X4 whole entry, looked up, the tested form may be a part): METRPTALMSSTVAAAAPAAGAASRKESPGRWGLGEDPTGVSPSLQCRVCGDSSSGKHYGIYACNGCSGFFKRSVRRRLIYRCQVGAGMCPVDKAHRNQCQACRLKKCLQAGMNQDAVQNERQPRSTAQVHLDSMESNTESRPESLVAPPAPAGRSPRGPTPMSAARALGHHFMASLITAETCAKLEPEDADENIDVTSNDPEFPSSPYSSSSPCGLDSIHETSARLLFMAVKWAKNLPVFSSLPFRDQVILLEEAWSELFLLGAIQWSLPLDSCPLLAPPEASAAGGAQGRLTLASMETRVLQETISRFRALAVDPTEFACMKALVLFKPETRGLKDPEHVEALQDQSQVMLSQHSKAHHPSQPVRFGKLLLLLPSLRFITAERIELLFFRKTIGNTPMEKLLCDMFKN
DAX1 inh-1 – inhibits human nuclear receptor DAX1. HEK293 Gal4-DAX1 luciferase reporter, luminescence. inhibition, % at 6.75 µM. 340,000 compounds, 0.99% hits;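 active means inhibition above the mean over all tested compounds plus 3 SD, cut at about 4.2% in these data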;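 further: 0% = DAX1-transfected cells with DMSO and 100% = empty-vector control cells with DMSO; inhibition shows as a rise in luminescence from relieved DAX1 repression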
Target sequence (P51843 207-470 limits assumed): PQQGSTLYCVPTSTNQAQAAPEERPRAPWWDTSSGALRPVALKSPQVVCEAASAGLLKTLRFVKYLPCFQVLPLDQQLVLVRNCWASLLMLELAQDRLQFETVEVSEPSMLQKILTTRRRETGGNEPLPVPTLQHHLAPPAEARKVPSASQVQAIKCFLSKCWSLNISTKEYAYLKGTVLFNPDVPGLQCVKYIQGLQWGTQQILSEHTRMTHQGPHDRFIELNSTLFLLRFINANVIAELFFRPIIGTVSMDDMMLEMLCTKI
SMARCA2 activ – increases SMARCA2 function in MMTV reporter cells. MG213 cells, MMTV-luciferase reporter, dexamethasone, overnight. activation, % at 9.1 µM. 370,000 compounds, 1% hits; in the data active means activation above about 7.8%;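 further: 0% = vehicle wells and 100% = reference activator wells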
GASC-1 inh – inhibitors of human GASC-1 (JMJD2C) demethylase; GST-JMJD2C(1-420) H3K9me3 demethylation, DELFIA europium; inhibition, % at 2.35 µM; 330,000 compounds, 0.069% hits; AID 2099;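 active means more than half of a compound's replicate wells show inhibition beyond 50%, single wells judged on their own value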;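 further: signal counts dimethyl H3K9 product captured on neutravidin plate; 0% = median of DMSO wells and 100% = 0.3 times that DMSO median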
NR2E3 ag-2 – activates human photoreceptor nuclear receptor NR2E3; 320,000 compounds, 0.12% hits; AID 2300; inhibition of corepressor binding, % at 4.78 µM; Q9Y5X4; GST-NR2E3/biotin-RetCOR TR-FRET, 1536-well;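 active means percent inhibition above the cutoff of mean plus 3 SD of all tested compounds, set per screening campaign, cut at about 20% in these data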;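 further: 0% = DMSO wells and 100% = biotin wells as full block of FRET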
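System: GST-tagged NR2E3 plus biotinylated RetCOR corepressor; Buffer or medium: pH 7.5 Tris-based buffer; Probe or stimulus: RetCOR corepressor, biotinylated, 7 nM; Doses: compound at 4.8 µM, single dose; Schedule: 5 h incubation at 4 °C; Technique: time-resolved FRET; Evaluation: percent inhibition of TR-FRET ratio; Replication: one well per compound, singlicate testing.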
DAX1 inh-2 – blocks DAX1 repression of SF-1 activated StAR promoter; HEK293T StAR-luciferase reporter, SF-1/DAX-1 repression relief; inhibition, % at 6.8 µM; 370,000 compounds, 1.1% hits;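 active means inhibition above the mean over all tested compounds plus 3 SD, cut at about 3.6% in these data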;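 further: 0% = DAX-1 cells with DMSO and 100% = cells lacking DAX-1 with DMSO; higher inhibition means more luminescence from relief of DAX-1 repression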
NR2E3 ag confirm – confirmation of human NR2E3 agonists; shares compounds with NR2E3 ag-1; CHO-S mammalian two-hybrid NR2E3-NCOR, luciferase luminescence; inhibition, % at 3.98 µM; 2,300 compounds, 51% hits; AID 624378;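 active means average inhibition above a cutoff equal to the mean inhibition of all tested compounds plus one SD, cut at about 70% in these data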;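 further: 0% = DMSO in NR2E3 cells and 100% = DMSO in cells lacking NR2E3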
GAL4-VP16 luc – counter-screen for NR2E3 agonists: GAL4-VP16 reporter inhibitors; CHO-S GAL4-VP16 luciferase reporter, luminescence; inhibition, % at 3.98 µM; 2,300 compounds, 29% hits; shares compounds with NR2E3 ag-1;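 active means mean inhibition above a cutoff equal to the average over all tested compounds plus one standard deviation, cut at about 70% in these data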;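 further: luciferase from a UAS reporter driven by GAL4-VP16 transactivation; 0% = DMSO with VP16-transfected cells and 100% = DMSO with cells lacking VP16; higher means less reporter light so more repression of VP16 activity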
* hit, by the source's call; / = not tested or not shown.

SMILES	NR2E3 ag-1	DAX1 inh-1	SMARCA2 activ	GASC-1 inh	NR2E3 ag-2	DAX1 inh-2	NR2E3 ag confirm	GAL4-VP16 luc
COC(=O)[C@]12C[C@H](CC(=O)NCc3ccccc3)C(=O)N(Cc3ccc(Cl)cc3Cl)C1=C[C@H](C(C)C)O[C@@H]2C1CC1	/	/	-3	/	/	0	/	/
COc1ccc(NC(=O)C2Cc3c(-c4ccc(Cl)cc4)ccnc3O2)cc1OC (stereo not given)	78*	/	-7	/	/	-5	82*	65
C=CCN1C(=O)[C@@H](CC(=O)NCCc2ccccc2OC)[C@]2(C(=O)OCC)CCCCC/C=C/12	/	/	-4	/	/	-1	/	/
COc1ccc(-c2csc(NC3OC(=O)c4c3ccc(OC)c4OC)n2)cc1OC (stereo not given)	-17	2	-2	51	1	0	/	/
COc1ccc(CN2C(NC(=O)OCc3ccccc3)=NC3=CC(C)(C)n4c(=O)n(-c5ccccc5)c(=O)n4C32)c(OC)c1 (stereo not given)	/	/	-2	/	/	0	/	/
O=C(CCCc1ccccc1)Nc1nnc(C(F)(F)F)s1	-1	-1	-3	4	-2	-1	/	/
CC(C)N(C)c1ncnc2c1ncn2[C@H]1CN(Cc2ccncc2)C[C@@H](CO)O1	-19	/	-1	/	/	-2	/	/
CNC(=O)c1c(N)sc2c1CCCCC2	/	/	/	2	3	/	/	/
CN(c1ccccc1)S(=O)(=O)c1ccc(Cl)c(C(=O)Nc2ccncc2)c1	76*	-2	-4	1	-2	-5	69	56
CNC(=O)CCc1nc(-c2ccc(C(C)(C)C)cc2)no1	68	1	0	0	1	3	71*	76*
COC(=O)C12OCC34C(CC5C(C)=C(O)C(=O)CC5(C)C3C(O)C1O)OC(=O)C(OC(=O)C=C(C)C)C24 (stereo not given)	103*	-7	-11	/	/	-7	99*	98*
CCCCCCCCN1CCS(=O)(=O)N(Cc2ccc(C(F)(F)F)cc2)C(C(=O)OC)C1 (stereo not given)	/	/	2	/	/	-1	/	/
CCOC(=O)CC[C@@H]1CC[C@]2(CCCN(Cc3ccc(OC)cc3)C2)O1	/	/	1	/	/	0	/	/
Cc1nc2ccc(NC(=O)c3ccc4ccccc4n3)cc2s1	-96	1	1	-16	1	1	/	/
CN(Cc1ccccc1)C(=O)Cn1c(=O)oc2cc(S(=O)(=O)NCc3ccccc3)ccc21	48	-1	-4	-9	5	-4	17	41
O=C(CN1C(=O)C(c2ccc(F)cc2)=NC12CCCC2)Nc1ccc(F)cc1	75*	-2	-2	-2	5	-4	73*	54
c1ccc(-c2nc(NCc3ccco3)c3ccccc3n2)nc1	83*	-4	-5	-1	0	-4	11	-2
COc1ccc(NC(=O)c2sc(=O)n(Cc3ccc(SC)cc3)c2C)cc1OC	-28	/	0	/	/	-2	/	/
CCCCOc1ncnc2c1[nH]c1ccc(F)cc12	75*	-3	-5	-16	-2	-4	97*	73*
Cc1sc(NC(=O)/C=C/c2ccc3c(c2)OCO3)nc1-c1ccccc1	57	-5	-1	-2	5	1	85*	31
C=CCn1c(O)c(N=NC(=S)Nc2ccccc2F)c2ccccc21	86*	-2	1	6	4	-3	23	33
COc1ccc(NC(=O)C2Cc3c(-c4ccccc4)ccnc3O2)cc1OC (stereo not given)	78*	/	/	/	/	/	80*	71*
CCCC(=O)N1CCC[C@]2(CC[C@@H](CCC#N)O2)C1	/	/	-1	/	/	0	/	/
Cc1nc2cc(NCc3nc4ccccc4n3Cc3ccccc3)ccc2n1C	59	-1	6	-5	1	3	-109	-122
Cc1ccc(-n2c(SCC(=O)c3ccc(F)cc3)nnc2-c2cnccn2)cc1	/	/	-4	/	/	0	/	/
SMILES	NR2E3 ag-1	DAX1 inh-1	SMARCA2 activ	GASC-1 inh	NR2E3 ag-2	DAX1 inh-2	NR2E3 ag confirm	GAL4-VP16 luc
C=CCNC(=O)CN(C(=O)c1ccncn1)c1cccc(Br)c1	/	/	1	/	/	0	/	/
COc1cc(NC(=O)c2cccc3c(-c4cccnc4)coc23)cc(OC)c1OC	51	/	-5	/	/	-5	13	42
COc1ccc([C@H]2Cc3cccc(O)c3C(=O)O2)cc1O	-62	2	4	-1	1	-1	/	/
Cc1ccc(-c2nc(NC(=O)CSc3nnnn3-c3ccccc3)ns2)cc1	73*	1	0	13	4	0	100*	29
O=C(N/N=C/c1ccoc1)c1ccc(Br)cc1	-25	0	1	-1	1	-2	/	/
Cc1ccc(CNC(=O)CN(C)S(=O)(=O)c2ccc(F)cc2)cc1	13	-1	-2	-7	5	0	/	/
COc1ccc(/C=C2\SC(=S)N(CCCC(=O)Nc3cccc(C(=O)O)c3)C2=O)cc1OC	2	1	3	3	-1	0	/	/
C=CCn1c(COc2ccc(C)cc2)nnc1SCC(=O)c1ccc(-c2ccccc2)cc1	/	/	-5	/	/	-2	/	/
CCCCN(C)C(=O)CNc1nnnn1-c1ccccc1	/	/	-1	/	/	1	/	/
O=C(C1CC1)N1CCc2cc(Br)cc(S(=O)(=O)NCC3COc4ccccc4O3)c21 (stereo not given)	-20	2	-6	2	0	0	/	/
O=C(Nc1ccccc1)OC1CC2CC1[C@H]1CCCCN1[C@H]2Cc1ccccc1 (stereo not given in full)	/	/	-2	/	/	1	/	/
CCCS(=O)(=O)c1cnc(C2COc3ccccc3O2)nc1N (stereo not given)	56	-5	-6	26	1	-1	43	12
CC1CCN(C(=O)c2ccc(NS(=O)(=O)c3ccccc3)cc2)CC1	6	0	1	1	-1	1	/	/
COc1ccc(CNC(=O)c2sc(=O)n(Cc3ccc(-c4ccccc4)cc3)c2C)cc1OC	60	/	-3	/	/	-4	72*	61
CC(=O)N1CCc2c(sc(NC(=O)c3ccc([N+](=O)[O-])o3)c2C(N)=O)C1	79*	0	7	/	/	-3	15	26
